Values after ≈ are worked out from the molar mass of the structure shown.
Columns and labels:
[1] = Aqueous solubility of the compound; type: physicochemical
In short: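 Solubility measured in water, with each compound tested as amorphous material.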

[2] = Partition coefficient, log P of the compound; type: physicochemical; conditions: octanol/water
[3] = Half life in rat liver microsomes; type: ADME, microsome
Cytochrome P450 3A4 = Cytochrome P450 3A4 (Homo sapiens, UniProt P08684); experiment: (§1) Inhibition of recombinant CYP3A4 (unknown origin); type: ADME
[4] = Half life in cynomolgus monkey liver microsomes; type: ADME, Macaca fascicularis, microsome
Cytochrome P450 2D6 = Cytochrome P450 2D6 (Homo sapiens, UniProt P10635); experiment: Inhibition of CYP2D6 (unknown origin); type: ADME
[5] = Half life in human liver microsomes; type: ADME, microsome
Cytochrome P450 2C9 = Cytochrome P450 2C9 (Homo sapiens, UniProt P11712); experiment: (§2) Inhibition of CYP2C9 (unknown origin); type: ADME
hERG = hERG (Homo sapiens, UniProt Q12809); experiment: Inhibition of human ERG at 10 uM by patch clamp assay relative to control
[6] = Clearance in iv dosed cynomolgus monkey; type: ADME, organism-based, Macaca fascicularis; conditions: in vivo
Cynomolgus monkey = experiment: Dose normalized AUC in iv dosed cynomolgus monkey; type: ADME, organism-based, Macaca fascicularis; conditions: in vivo
[7] = Volume of distribution at steady state in iv dosed cynomolgus monkey; type: ADME, organism-based, Macaca fascicularis; conditions: in vivo, read-out: Vdss
[8] = Mean residence time in iv dosed cynomolgus monkey; type: ADME, organism-based, Macaca fascicularis; conditions: in vivo
[9] = Oral bioavailability in cynomolgus monkey; type: ADME, organism-based, Macaca fascicularis; conditions: in vivo
[10] = Mean residence time in po dosed cynomolgus monkey; type: ADME, organism-based, Macaca fascicularis; conditions: in vivo
CYP3A4 = CYP3A4 (Homo sapiens, UniProt P08684); experiment: as §1; type: ADME; conditions: recombinant CYP3A4
CYP2C9 = CYP2C9 (Homo sapiens, UniProt P11712); experiment: as §2; type: ADME
[11] = Oral bioavailability in rat; type: ADME, organism-based; conditions: in vivo
[12] = Clearance in iv dosed rat; type: ADME, organism-based; conditions: in vivo
[13] = Mean residence time in iv dosed rat; type: ADME, organism-based; conditions: in vivo
[14] = target: Voltage-gated inwardly rectifying potassium channel KCNH2 (Homo sapiens, UniProt Q12809); experiment: Inhibition of human ERG
[15] = aqueous medium, read-out: solubility

Chain of hERG (Q12809 whole entry): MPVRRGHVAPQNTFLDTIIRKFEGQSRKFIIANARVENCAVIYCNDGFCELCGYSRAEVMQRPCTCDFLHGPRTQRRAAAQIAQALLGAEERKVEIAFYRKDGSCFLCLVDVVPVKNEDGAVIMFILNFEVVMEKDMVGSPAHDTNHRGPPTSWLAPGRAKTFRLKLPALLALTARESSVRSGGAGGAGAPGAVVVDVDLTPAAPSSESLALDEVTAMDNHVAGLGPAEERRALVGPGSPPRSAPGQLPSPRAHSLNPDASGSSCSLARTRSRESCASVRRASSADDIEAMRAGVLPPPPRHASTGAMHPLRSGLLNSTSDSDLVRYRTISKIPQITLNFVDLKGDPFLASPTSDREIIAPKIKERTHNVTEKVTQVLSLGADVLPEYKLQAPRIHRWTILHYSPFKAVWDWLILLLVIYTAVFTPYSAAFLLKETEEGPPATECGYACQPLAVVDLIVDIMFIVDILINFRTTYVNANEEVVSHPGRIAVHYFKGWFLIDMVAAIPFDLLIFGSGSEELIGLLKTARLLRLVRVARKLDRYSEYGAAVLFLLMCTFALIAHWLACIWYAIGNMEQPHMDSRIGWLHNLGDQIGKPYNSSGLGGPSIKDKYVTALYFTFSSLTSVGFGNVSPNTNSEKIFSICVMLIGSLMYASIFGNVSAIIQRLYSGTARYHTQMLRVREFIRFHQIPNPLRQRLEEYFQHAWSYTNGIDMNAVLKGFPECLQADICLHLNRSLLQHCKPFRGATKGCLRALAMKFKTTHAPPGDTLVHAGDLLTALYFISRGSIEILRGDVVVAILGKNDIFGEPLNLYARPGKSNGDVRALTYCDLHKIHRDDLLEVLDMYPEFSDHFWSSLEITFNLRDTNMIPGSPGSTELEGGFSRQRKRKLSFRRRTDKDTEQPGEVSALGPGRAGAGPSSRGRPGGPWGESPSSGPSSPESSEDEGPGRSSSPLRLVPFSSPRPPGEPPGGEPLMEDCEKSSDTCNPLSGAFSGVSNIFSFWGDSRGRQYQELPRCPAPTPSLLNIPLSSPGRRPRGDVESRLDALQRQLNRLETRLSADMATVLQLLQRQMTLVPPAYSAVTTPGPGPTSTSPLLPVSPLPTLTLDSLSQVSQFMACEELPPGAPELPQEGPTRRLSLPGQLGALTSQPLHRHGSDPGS
Chain of Cytochrome P450 2C9 (P11712 whole entry): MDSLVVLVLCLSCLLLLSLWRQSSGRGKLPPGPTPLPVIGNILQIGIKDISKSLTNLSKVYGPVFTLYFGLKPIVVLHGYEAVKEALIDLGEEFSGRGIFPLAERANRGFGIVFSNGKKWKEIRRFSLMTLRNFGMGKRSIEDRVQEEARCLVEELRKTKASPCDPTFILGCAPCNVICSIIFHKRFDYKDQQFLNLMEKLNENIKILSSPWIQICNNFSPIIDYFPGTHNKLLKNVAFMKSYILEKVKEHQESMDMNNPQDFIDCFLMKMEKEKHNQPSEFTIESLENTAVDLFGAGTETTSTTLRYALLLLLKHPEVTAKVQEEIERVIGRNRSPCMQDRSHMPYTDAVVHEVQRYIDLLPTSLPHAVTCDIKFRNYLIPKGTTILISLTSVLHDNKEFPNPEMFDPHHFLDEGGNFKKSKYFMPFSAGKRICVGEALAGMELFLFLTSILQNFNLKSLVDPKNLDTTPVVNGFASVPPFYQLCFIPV
Chain of CYP2C9 (P11712 whole entry): as above
Chain of Cytochrome P450 3A4 (P08684 whole entry): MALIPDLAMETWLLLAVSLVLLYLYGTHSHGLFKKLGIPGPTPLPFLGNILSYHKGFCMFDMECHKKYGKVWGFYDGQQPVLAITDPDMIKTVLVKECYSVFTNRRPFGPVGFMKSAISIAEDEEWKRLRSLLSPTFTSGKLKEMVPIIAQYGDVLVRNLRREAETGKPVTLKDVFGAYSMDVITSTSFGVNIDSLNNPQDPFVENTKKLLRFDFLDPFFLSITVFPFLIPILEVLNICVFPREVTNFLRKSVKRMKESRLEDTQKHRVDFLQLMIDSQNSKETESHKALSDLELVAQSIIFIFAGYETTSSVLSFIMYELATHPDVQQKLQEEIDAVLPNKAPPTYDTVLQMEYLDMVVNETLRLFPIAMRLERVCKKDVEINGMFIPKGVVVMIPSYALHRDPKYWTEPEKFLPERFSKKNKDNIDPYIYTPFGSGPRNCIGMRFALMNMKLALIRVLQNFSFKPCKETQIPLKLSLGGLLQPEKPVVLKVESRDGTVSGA
Chain of CYP3A4 (P08684 whole entry): as above
Chain of Cytochrome P450 2D6 (P10635 whole entry): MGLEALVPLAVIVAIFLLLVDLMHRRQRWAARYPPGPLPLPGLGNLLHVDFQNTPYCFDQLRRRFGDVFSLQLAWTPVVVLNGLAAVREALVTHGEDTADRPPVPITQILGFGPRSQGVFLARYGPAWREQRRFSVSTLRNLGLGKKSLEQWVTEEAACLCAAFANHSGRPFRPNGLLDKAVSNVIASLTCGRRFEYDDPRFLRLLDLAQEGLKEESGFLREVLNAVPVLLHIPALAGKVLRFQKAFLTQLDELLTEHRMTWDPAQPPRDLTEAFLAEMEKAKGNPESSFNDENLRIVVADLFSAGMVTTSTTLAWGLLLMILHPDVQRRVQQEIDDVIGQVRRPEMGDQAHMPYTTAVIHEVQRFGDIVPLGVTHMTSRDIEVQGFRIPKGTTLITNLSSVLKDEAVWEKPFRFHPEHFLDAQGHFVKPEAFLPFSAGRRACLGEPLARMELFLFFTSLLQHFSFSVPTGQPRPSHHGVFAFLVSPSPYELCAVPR
Chain of Voltage-gated inwardly rectifying potassium channel KCNH2 (Q12809 whole entry): as the sequence (Q12809 whole entry) above

Compound	half-life [3] [min]	IC50 (Cytochrome P450 3A4) [µM]	half-life [4] [min]	IC50 (Cytochrome P450 2D6) [µM]	half-life [5] [min]	further results
C[C@@H](c1ccc(-c2ccc(F)cc2F)cc1)N1CC[C@](CCO)(c2ccc(F)cc2)OC1=O	–	–	–	–	–	solubility ([1]; buffer, BLD = below limit of detection): Bld; logP [2]: 4.2
C[C@@H](c1ccc(Br)cc1)N1CC[C@](CC(C)(C)O)(c2ccc(F)cc2)OC1=O	53	3.5	–	–	–	–
C[C@@H](c1ccc(-c2ccc3ncnn3c2)cc1)N1CC[C@](CC(C)(C)O)(c2ccccc2)OC1=O	> 90	10	> 45	> 50	> 90	IC50 (Cytochrome P450 2C9): > 50 µM
C[C@@H](c1ccc(-c2ccc(=O)n(C)c2)cc1)N1CC[C@](CCCO)(c2ccccc2)OC1=O	–	10.5	–	–	–	–
C[C@@H](c1ccc(-c2ccc(=O)n(C)c2)cc1)N1CC[C@](CC(C)(C)O)(c2ccccc2)OC1=O	> 90	–	> 90	> 50	> 90	inhibition at 10 µM (hERG): < 10%; clearance [6]: 11 mL/min/kg; AUC/dose (Cynomolgus monkey): 1770 nM·h; Vd [7]: 1.7 L/kg; MRT [8]: 162 min; bioavailability [9]: 39%; MRT [10]: 288 min
C[C@@H](c1ccc(-c2ccccn2)cc1)N1CC[C@](CCCO)(c2ccccc2)OC1=O	–	23	–	–	–	–
C[C@@H](c1ccc(-c2ccc(=O)n(C)n2)cc1)N1CC[C@](CC(C)(C)O)(c2ccccc2)OC1=O	> 90	> 50	> 45	> 50	> 90	inhibition at 10 µM (hERG): 50%; IC50 (Cytochrome P450 2C9): > 50 µM
Cc1cnc(-c2ccc([C@H](C)N3CC[C@](CC(C)(C)O)(c4ccccc4)OC3=O)cc2)cn1	16	> 50	38	> 50	> 90	IC50 (Cytochrome P450 2C9): 33 µM
COc1ccc(-c2ccc([C@H](C)N3CC[C@](CCCO)(c4ccccc4)OC3=O)cc2)cn1	–	> 30	–	–	–	–
COc1ccc(-c2ccc([C@H](C)N3CC[C@](CC(C)(C)O)(c4ccccc4)OC3=O)cc2)cn1	–	–	–	> 50	–	–
C[C@@H](c1ccc(-c2cccnc2)cc1)N1CC[C@](CCCO)(c2ccccc2)OC1=O	–	2.1	–	–	–	–
Cc1cc(-c2ccc([C@H](C)N3CC[C@](CC(C)(C)O)(c4ccccc4)OC3=O)cc2)cc(C)n1	> 45	–	38	> 50	> 45	IC50 (CYP3A4): > 50 µM
C[C@@H](c1ccc(Br)cc1)N1CC[C@](CC(C)(C)C#N)(c2ccc(F)cc2)OC1=O	20.3	–	–	–	–	–
Cc1ccc(-c2ccc([C@H](C)N3CC[C@](CC(C)(C)O)(c4ccccc4)OC3=O)cc2)nn1	> 45	–	> 45	> 50	> 90	inhibition at 10 µM (hERG): < 10%; clearance [6]: 5.2 mL/min/kg; AUC/dose (Cynomolgus monkey): 3330 nM·h; IC50 (CYP2C9): > 50 µM; Vd [7]: 1.5 L/kg; MRT [8]: 288 min; IC50 (CYP3A4): > 50 µM; bioavailability [9]: 70%; MRT [10]: 318 min
C[C@@H](c1ccc(OC(F)(F)F)cc1)N1CC[C@](CCC(N)=O)(c2ccc(F)cc2)OC1=O	> 60	–	–	–	–	–
Cc1cc(-c2ccc([C@H](C)N3CC[C@](CCCO)(c4ccccc4)OC3=O)cc2)cc(C)n1	13	> 30	–	–	–	–

Compound	half-life [3] [min]	IC50 (Cytochrome P450 3A4) [µM]	half-life [4] [min]	IC50 (Cytochrome P450 2D6) [µM]	half-life [5] [min]	further results
C[C@@H](c1ccc(-c2cncc(F)c2)cc1)N1CC[C@](CCCO)(c2ccccc2)OC1=O	–	11	–	–	–	–
Cc1ccc([C@H](C)N2CC[C@](CCC(N)=O)(c3ccc(F)cc3)OC2=O)cc1	7.1	–	–	–	–	–
C[C@@H](c1ccc(-c2ccc(C(N)=O)cn2)cc1)N1CC[C@](CC(C)(C)O)(c2ccccc2)OC1=O	> 45	–	> 45	> 50	> 90	bioavailability [11]: 15%; IC50 (CYP2C9): > 50 µM; IC50 (CYP3A4): > 50 µM
C[C@@H](c1ccc(OC(F)F)cc1)N1CC[C@](CCC(N)=O)(c2ccccc2)OC1=O	50.6	> 30	–	–	> 90	solubility [1, 15]: 1500 µg/mL (≈ 3580 µM); bioavailability [11]: 51%; clearance [12]: 91 mL/min/kg; MRT [13]: 33 min
C[C@@H](c1ccc(OC(F)F)cc1)N1CC[C@](CC(C)(C)O)(c2ccc(F)cc2)OC1=O	> 60	6.6	–	–	–	–
C[C@@H](c1ccc(-c2ccc(C#N)cn2)cc1)N1CC[C@](CC(C)(C)O)(c2ccccc2)OC1=O	> 90	–	> 90	> 50	> 90	–
C[C@@H](c1ccc(Br)cc1)N1CC[C@](CCCNS(C)(=O)=O)(c2ccc(F)cc2)OC1=O	11.4	–	–	–	–	–
C[C@@H](c1ccc(-c2ccc(F)cn2)cc1)N1CC[C@](CC(C)(C)O)(c2ccccc2)OC1=O	> 45	–	> 45	> 50	> 45	–
C[C@@H](c1ccc(Br)cc1)N1CC[C@](CCC(N)=O)(c2ccc(F)cc2)OC1=O	36.1	> 30	–	–	> 90	solubility [1, 15]: 300 µg/mL (≈ 668 µM); IC50 [14]: 6.3 µM; bioavailability [11]: 42%; clearance [12]: 49 mL/min/kg; MRT [13]: 72 min
COc1ccc([C@H](C)N2CC[C@](CCC(N)=O)(c3ccc(F)cc3)OC2=O)cc1	9	–	–	–	–	–
C[C@@H](c1ccc(OC(F)F)cc1)N1CC[C@](CCC(N)=O)(c2ccc(F)cc2)OC1=O	> 60	27	–	–	> 90	solubility [1, 15]: 460 µg/mL (≈ 1050 µM); IC50 [14]: 5.3 µM; bioavailability [11]: 77%; clearance [12]: 67 mL/min/kg; MRT [13]: 50.4 min
C[C@@H](c1ccc(-c2ccncc2)cc1)N1CC[C@](CCCO)(c2ccccc2)OC1=O	–	1.8	–	–	–	–
C[C@@H](c1ccc(Br)cc1)N1CC[C@](CCO)(c2ccc(F)cc2)OC1=O	25	> 30	–	–	–	–
C[C@@H](c1ccc(OC(F)F)cc1)N1CC[C@](CC(C)(C)O)(c2ccccc2)OC1=O	> 60	10	–	–	> 90	solubility [1, 15]: 260 µg/mL (≈ 620 µM); bioavailability [11]: 57%; clearance [12]: 23 mL/min/kg; MRT [13]: 50.4 min
Cc1ncc(-c2ccc([C@H](C)N3CC[C@](CC(C)(C)O)(c4ccccc4)OC3=O)cc2)cn1	> 90	–	> 90	> 50	> 90	inhibition at 10 µM (hERG): 12%; clearance [6]: 8.1 mL/min/kg; AUC/dose (Cynomolgus monkey): 2070 nM·h; IC50 (CYP2C9): > 50 µM; Vd [7]: 1.7 L/kg; MRT [8]: 210 min; IC50 (CYP3A4): > 50 µM; bioavailability [9]: 96%; MRT [10]: 288 min

Reference: ChEMBL document CHEMBL4033714, “Discovery of BI 135585, an in vivo efficacious oxazinanone-based 11β hydroxysteroid dehydrogenase type 1 inhibitor” (Bioorg Med Chem, 2017)
